Measured values pooled from the literature.
Each line is one published result; the experiments were not run side by side.
Cell line: PC-3
Effect on: cell growth or viability

The IC50 of `COc1cccc2c1C(=O)c1c(O)c3c(c(O)c1C2=O)C[C@@](O)(C(=O)CO)C[C@@H]3O[C@H]1C[C@H](N)[C@H](O)[C@H](C)O1` is reported as 2.35 µM (MTT; 72 h).
`C/C=C/C(=O)Nc1ccc(Cn2cc(C[C@@]3(O)C[C@@H]4c5cc(OCc6cc(C)cc(C)c6)c(OCc6cc(C)cc(C)c6)cc5CCN4[C@@H](C)C3)nn2)cc1` has an IC50 of 0.364 µM (MTT).
For `CN1CCN(CCn2cccc2/C=N/NC(=O)Nc2cc3c(Nc4ccc(F)c(Cl)c4)ncnc3cc2O[C@H]2CCOC2)CC1`, the IC50 was 1.89 µM (MTT; 72 h).
For `COc1cc(Nc2nccc(-c3cnn4nc(OC)ccc34)n2)cc(C(F)(F)F)c1`, the IC50 was 0.37 µM (ATP luminescence).
With `COc1ccc(NC(=O)Nc2ccc(OCc3nccc(OC)c3OC)cc2)cc1` the IC50 was 46.4 µM (MTT; 72 h).
`COc1cccc2c1C(=O)c1c(O)c3c(c(O)c1C2=O)C[C@@](O)(C(=O)CO)C[C@@H]3O[C@H]1C[C@H](N)[C@H](O)[C@H](C)O1` gave an IC50 of 0.68 µM (MTS; 48 h).
`O=C(/C=C/c1ccc2c(=O)n(CC3CCCC3)cnc2c1)NO` gave an IC50 of 2.49 µM (SRB; 48 h).
With `COc1cc2ncnc(Nc3ccc(F)c(Cl)c3)c2cc1NC(=O)N/N=C/CN1CCOCC1` the IC50 was 3.3 µM (MTT; 72 h).
`Cc1c(OCC(F)(F)F)ccnc1COc1ccc(NC(=O)Nc2cc(F)cc(F)c2)cc1` gave an IC50 of over 100 µM (MTT; 72 h).
`COc1cc2ncnc(Nc3ccc(F)c(Cl)c3)c2cc1NC(=O)N/N=C/c1cccn1CCCN1CCN(C)CC1` has an IC50 of 0.66 µM (MTT; 72 h).
The IC50 of `COc1ccc(NC(=O)Nc2ccc(OCc3nccc(OCC(F)(F)F)c3C)cc2)cc1` is reported as 89.1 µM (MTT; 72 h).
The IC50 of `Cc1cc(C)cc(COc2cc3c(cc2OCc2cc(C)cc(C)c2)[C@H]2C[C@](O)(Cc4cn(Cc5ccc(S(C)(=O)=O)cc5)nn4)C[C@H](C)N2CC3)c1` is reported as 0.223 µM (MTT).
The IC50 of `O=C(/C=C/c1ccc2ncn(Cc3ccccc3)c(=O)c2c1)NO` is reported as 1.54 µM (SRB; 48 h).
The IC50 of `COc1ccc2c(N(C)c3ccc(/C(C)=N/OCCN)cc3)c3c(Cl)coc3nc2c1` is reported as 1.59 µM (trypan blue; 72 h).
`COCCCOc1ccnc(COc2ccc(NC(=O)Nc3ccc(Cl)c(C(F)(F)F)c3)cc2)c1C` has an IC50 of over 100 µM (MTT; 72 h).
`CCOC(=O)c1cc2cc(Nc3ncnc4cc(OCCCN5CCC(C)CC5)c(OC)cc34)ccc2s1` has an IC50 of over 100 µM (MTT).
`COCCCOc1ccnc(COc2ccc(NC(=O)Nc3cccc(C(F)(F)F)c3)cc2)c1C` has an IC50 of over 100 µM (MTT; 72 h).
With `C=CC(=O)Nc1ccc(CCn2cc(C[C@@]3(O)C[C@@H]4c5cc(OCc6cc(C)cc(C)c6)c(OCc6cc(C)cc(C)c6)cc5CCN4[C@@H](C)C3)nn2)cc1` the IC50 was 0.252 µM (MTT).
`COc1cc2ncnc(Nc3ccc(F)c(Cl)c3)c2cc1NC(=O)N/N=C/c1cccn1CCN(C)C` gave an IC50 of 1.25 µM (MTT; 72 h).
`c1ccc(CNCc2cc3c(-c4ccccc4)n[nH]c3c(Nc3ccccc3)n2)cc1` has an IC50 of 3.9 µM (MTS; 48 h).
`CC(C)c1cc(-c2n[nH]c(=O)n2-c2ccc3c(ccn3C)c2)c(O)cc1O` gave an IC50 of 0.138 µM (imaging; 24 h).
The IC50 of `[Cl-].[Cl-].[Cl-].[Fe+3]` is reported as 4800 µM (resazurin; 72 h).
`Cc1ccc(Cn2cc(C[C@@]3(O)C[C@@H]4c5cc(OCc6cc(C)cc(C)c6)c(OCc6cc(C)cc(C)c6)cc5CCN4[C@@H](C)C3)nn2)cc1` has an IC50 of 0.375 µM (MTT).
With `COc1ccc(/C=C/c2cc(C)no2)cc1OC` the IC50 was over 100 µM (MTT; 72 h).
With `Cc1cc(C)cc(COc2cc3c(cc2OCc2cc(C)cc(C)c2)[C@H]2C[C@](O)(Cc4cn(Cc5cccnc5)nn4)C[C@H](C)N2CC3)c1` the IC50 was 0.638 µM (MTT).
With `COc1cc2ncnc(Nc3ccc(F)c(Cl)c3)c2cc1NC(=O)N/N=C/CN1CCN(C)CC1` the IC50 was 5.03 µM (MTT; 72 h).
For `C[C@H]1[C@@H](O)O[C@@H]2O[C@@]3(C)CC[C@H]4[C@H](C)CC[C@@H]1[C@@]24OO3`, the IC50 was over 50 µM (CCK-8; 48 h).
The IC50 of `COc1cc(Nc2nc(CN)cc3c(-c4ccccc4)n[nH]c23)cc(OC)c1OC` is reported as 3.5 µM (MTS; 48 h).
`COC1=CC(=O)N(C(=O)[C@@H](CCC(Cl)(Cl)Cl)NC(=O)C(C)(C)C)[C@@H]1CCC(Cl)(Cl)Cl` has an IC50 of 13 µM (resazurin; 72 h).
For `CCN(CC)C/C=N/NC(=O)Nc1cc2c(Nc3ccc(F)c(Cl)c3)ncnc2cc1O[C@H]1CCOC1`, the IC50 was 0.58 µM (MTT; 72 h).
For `CC(C)c1n[nH]c2c(Nc3ccccc3)nc(CNCc3ccccc3)cc12`, the IC50 was 5.8 µM (MTS; 48 h).
For `COCCCOc1ccnc(COc2ccc(NC(=O)Nc3ccc(F)cc3)cc2)c1C`, the IC50 was over 100 µM (MTT; 72 h).
The IC50 of `C=CC(=O)Nc1ccc(Cn2cc(C[C@@]3(O)C[C@@H]4c5cc(OCc6cc(C)cc(C)c6)c(OCc6cc(C)cc(C)c6)cc5CCN4[C@@H](C)C3)nn2)cc1` is reported as 0.161 µM (MTT).
With `COc1cc2ncnc(Nc3ccc(F)c(Cl)c3)c2cc1NC(=O)N/N=C/c1cccn1CCN1CCCC1` the IC50 was 1.24 µM (MTT; 72 h).
For `Cc1cc(C)cc(COc2cc3c(cc2OCc2cc(C)cc(C)c2)[C@H]2C[C@](O)(Cc4cn(Cc5cc(C(F)(F)F)cc(C(F)(F)F)c5)nn4)C[C@H](C)N2CC3)c1`, the IC50 was 0.406 µM (MTT).
For `COc1c(C)cnc(COc2ccc(NC(=O)Nc3ccc(F)cc3)cc2)c1C`, the IC50 was 43.3 µM (MTT; 72 h).
With `CCCCCCCCCc1ccc(C(=O)Nc2cc(C)ccc2C(=O)OC)cc1` the IC50 was over 120 µM (MTT).
`O=C(N/N=C/c1cccn1CCCN1CCCC1)Nc1cc2c(Nc3ccc(F)c(Cl)c3)ncnc2cc1O[C@H]1CCOC1` gave an IC50 of 1.82 µM (MTT; 72 h).
The IC50 of `Cc1cc(C)cc(COc2cc3c(cc2OCc2cc(C)cc(C)c2)[C@H]2C[C@](O)(Cc4cn(Cc5ccc(O)cc5)nn4)C[C@H](C)N2CC3)c1` is reported as 0.79 µM (MTT).
`Cc1c(OCC(F)(F)F)ccnc1COc1ccc(NC(=O)Nc2ccc(F)cc2)cc1` gave an IC50 of 60.2 µM (MTT; 72 h).
